Laboratory results from ChEMBL document CHEMBL3045292, “Synthesis and herbicidal activity of 2-(7-fluoro-3-oxo- 3,4-dihydro-2H-benzo[b][1,4]oxazin-6-yl)isoindoline-1,3-diones” (J Agric Food Chem, 2005).

Key:
Digitaria sanguinalis [1] = assay: Herbicidal activity against crabgrass Digitaria sanguinalis(hairy crabgrass) assessed as weed growth inhibition at post-emergence treatment […]; type: functional, organism-based
Outline: (§1)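 Pot-grown plants in the greenhouse, in clay soil (pH 6.5, 1.6% organic matter, 37.3% clay, CEC 12.1 cmol/kg). Compound was made up as a 100 g/L emulsified concentrate (DMF, Tween-80), diluted in water and sprayed at 75 g ai/ha. Pre-emergence spraying was 24 h after sowing; post-emergence at two-leaf (dicots) or one-leaf (monocots) stage. Untreated and DMF controls. Percent growth inhibition scored visually 15 days post-treatment.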

Abutilon theophrasti [2] = assay: Herbicidal activity against Abutilon theophrasti (velvetleaf) assessed as weed growth inhibition at post-emergence treatment […]; type: functional, organism-based; outline: as §1
Setaria viridis [3] = assay: Herbicidal activity against Setaria viridis (green foxtail) assessed as weed growth inhibition at 75 g/ha post-emergence treatment […]; type: functional; settings: read-out: GI; outline: as §1
Echinochloa crus-galli [4] = assay: Herbicidal activity against Echinochloa crus-galli (barnyard grass) (barnyard grass) assessed as weed growth inhibition at 75 g/ha post-emergence treatment […]; type: functional; settings: read-out: GI; outline: as §1
Digitaria sanguinalis [5] = assay: Herbicidal activity against crabgrass Digitaria sanguinalis(hairy crabgrass) assessed as weed growth inhibition at 75 g/ha post-emergence treatment […]; type: functional; settings: read-out: GI; outline: as §1
Amaranthus blitum [6] = assay: Herbicidal activity against Amaranthus blitum assessed as weed growth inhibition at 75 g/ha post-emergence treatment […]; type: functional; settings: read-out: GI; outline: as §1
Chenopodium album [7] = assay: Herbicidal activity against fat hen Chenopodium album assessed as weed growth inhibition at 75 g/ha post-emergence treatment […]; type: functional; settings: read-out: GI; outline: as §1
Abutilon theophrasti [8] = assay: Herbicidal activity against Abutilon theophrasti (velvetleaf) assessed as weed growth inhibition at 75 g/ha post-emergence treatment […]; type: functional; settings: read-out: GI; outline: as §1
Setaria viridis [9] = assay: Herbicidal activity against Setaria viridis (green foxtail) assessed as weed growth inhibition at 75 g/ha pre-emergence treatment […]; type: functional; settings: read-out: GI; outline: as §1
Echinochloa crus-galli [10] = assay: Herbicidal activity against Echinochloa crus-galli (barnyard grass) (barnyard grass) assessed as weed growth inhibition at 75 g/ha pre-emergence treatment […]; type: functional; settings: read-out: GI; outline: as §1
Digitaria sanguinalis [11] = assay: Herbicidal activity against crabgrass Digitaria sanguinalis(hairy crabgrass) assessed as weed growth inhibition at 75 g/ha pre-emergence treatment […]; type: functional; settings: read-out: GI; outline: as §1
Amaranthus blitum [12] = assay: Herbicidal activity against Amaranthus blitum assessed as weed growth inhibition at 75 g/ha pre-emergence treatment […]; type: functional; settings: read-out: GI; outline: as §1
Chenopodium album [13] = assay: Herbicidal activity against fat hen Chenopodium album assessed as weed growth inhibition at 75 g/ha pre-emergence treatment […]; type: functional; settings: read-out: GI; outline: as §1
Abutilon theophrasti [14] = assay: Herbicidal activity against Abutilon theophrasti (velvetleaf) assessed as weed growth inhibition at 75 g/ha pre-emergence treatment […]; type: functional; settings: read-out: GI; outline: as §1

Compound | IC50 (Digitaria sanguinalis [1]) [g/ha] | IC50 (Abutilon theophrasti [2]) [g/ha] | inhibition of growth at 75 g/ha (Setaria viridis [3]) [%] | inhibition of growth at 75 g/ha (Echinochloa crus-galli [4]) [%] | inhibition of growth at 75 g/ha (Digitaria sanguinalis [5]) [%] | inhibition of growth at 75 g/ha (Amaranthus blitum [6]) [%] | inhibition of growth at 75 g/ha (Chenopodium album [7]) [%] | inhibition of growth at 75 g/ha (Abutilon theophrasti [8]) [%] | inhibition of growth at 75 g/ha (Setaria viridis [9]) [%] | inhibition of growth at 75 g/ha (Echinochloa crus-galli [10]) [%] | inhibition of growth at 75 g/ha (Digitaria sanguinalis [11]) [%] | inhibition of growth at 75 g/ha (Amaranthus blitum [12]) [%] | inhibition of growth at 75 g/ha (Chenopodium album [13]) [%] | inhibition of growth at 75 g/ha (Abutilon theophrasti [14]) [%]
O=C1COc2cc(F)c(N3C(=O)c4cccc(F)c4C3=O)cc2N1CC#CI | 40 | 7.2 | > 80 | > 80 | > 80 | > 80 | > 80 | > 80 | < 50 | < 50 | < 50 | > 80 | > 80 | > 80
C#CCN1C(=O)C(C)Oc2cc(F)c(N3C(=O)c4ccccc4C3=O)cc21 (stereo not given) | 161 | 7.5 | < 50 | < 50 | < 50 | > 80 | > 80 | > 80 | < 50 | < 50 | < 50 | > 80 | > 80 | > 80
CC1Oc2cc(F)c(N3C(=O)c4ccccc4C3=O)cc2N(CC#CI)C1=O (stereo not given) | 60 | 7.4 | < 50 | < 50 | 50 | > 80 | > 80 | > 80 | > 80 | > 80 | > 80 | > 80 | > 80 | > 80
CC1Oc2cc(F)c(N3C(=O)c4cccc(F)c4C3=O)cc2N(CC#CI)C1=O (stereo not given) | 238 | 7.5 | < 50 | < 50 | < 50 | > 80 | > 80 | > 80 | < 50 | < 50 | < 50 | > 80 | > 80 | > 80
Cc1ccc2c(c1)C(=O)N(c1cc3c(cc1F)OC(C)C(=O)N3CC#CI)C2=O (stereo not given) | > 1800 | 30 | < 50 | < 50 | < 50 | > 80 | > 80 | > 80 | < 50 | < 50 | < 50 | > 80 | > 80 | > 80
O=C1COc2cc(F)c(N3C(=O)C4=C(CCCC4)C3=O)cc2N1CC#CI | 3.8 | 2.3 | > 80 | > 80 | > 80 | > 80 | > 80 | > 80 | > 80 | > 80 | > 80 | > 80 | > 80 | > 80
O=C1COc2cc(F)c(N3C(=O)c4ccccc4C3=O)cc2N1CC#CBr | 314 | 121 | < 50 | < 50 | < 50 | < 50 | < 50 | < 50 | < 50 | < 50 | < 50 | < 50 | < 50 | < 50
C#CCN1C(=O)COc2cc(F)c(N3C(=O)c4cccc(F)c4C3=O)cc21 | 20 | 23 | > 80 | > 80 | > 80 | > 80 | > 80 | > 80 | > 80 | > 80 | > 80 | > 80 | > 80 | > 80
C#CCN1C(=O)COc2cc(F)c(N3C(=O)c4cccc(C)c4C3=O)cc21 | 63 | 87 | < 50 | 50 | 50 | < 50 | < 50 | < 50 | < 50 | < 50 | < 50 | < 50 | < 50 | < 50
C#CCN1C(=O)COc2cc(F)c(N3C(=O)c4cccc([N+](=O)[O-])c4C3=O)cc21 | 210 | 300 | < 50 | < 50 | < 50 | < 50 | < 50 | < 50 | < 50 | < 50 | < 50 | < 50 | < 50 | < 50
CN1C(=O)COc2cc(F)c(N3C(=O)c4ccc(F)cc4C3=O)cc21 | 172 | 161 | < 50 | < 50 | < 50 | < 50 | < 50 | < 50 | < 50 | < 50 | < 50 | < 50 | < 50 | < 50
CN1C(=O)COc2cc(F)c(N3C(=O)c4cccc(F)c4C3=O)cc21 | > 1800 | 45 | < 50 | < 50 | < 50 | > 80 | > 80 | > 80 | < 50 | < 50 | < 50 | 50 | 50 | 50
C#CCN1C(=O)C(C)Oc2cc(F)c(N3C(=O)c4ccc(C)cc4C3=O)cc21 (stereo not given) | 393 | 18 | < 50 | < 50 | < 50 | > 80 | > 80 | > 80 | < 50 | < 50 | < 50 | > 80 | > 80 | > 80
C#CCN1C(=O)COc2cc(F)c(N3C(=O)c4ccc(C)cc4C3=O)cc21 | 31 | 28 | < 50 | 50 | > 80 | > 80 | > 80 | > 80 | < 50 | < 50 | < 50 | < 50 | < 50 | < 50
C#CCN1C(=O)C(C)Oc2cc(F)c(N3C(=O)c4cccc(F)c4C3=O)cc21 (stereo not given) | 42 | 7.7 | > 80 | > 80 | > 80 | > 80 | > 80 | > 80 | > 80 | > 80 | > 80 | > 80 | > 80 | > 80
